The test system of experiment [1] is Schizaphis graminum. Briefly: Insecticidal activity against organophosphate-susceptible clone of Schizaphis graminum OSS adult or last-instar nymphs assessed as insect mortality after 8 hr. It is filed as functional.
Experiment [2] has as its system Schizaphis graminum. The experiment in a line: Resistance index, ratio of LC50 for organophosphate-resistant clone of Schizaphis graminum OR1 adult or last-instar nymphs to LC50 for organophosphate-susceptible clone of Schizaphis graminum OSS adult or last-instar nymphs. It is filed as functional. On the set-up: reference not given here.
The subject of experiment [3] is Schizaphis graminum. The experiment in a line: Insecticidal activity against organophosphate-resistant clone of Schizaphis graminum OR1 adult or last-instar nymphs assessed as insect mortality after 8 hr. The following applies: OR1, 8 h. It is filed as functional.
In experiment [4] the test system is Schizaphis graminum. Briefly: Insecticidal activity against organophosphate-resistant clone of Schizaphis graminum OR2 adult or last-instar nymphs assessed as insect mortality after 8 hr. Type of experiment: functional. To be noted: OR2, 8 h.
In experiment [5] the test system is Schizaphis graminum. Briefly: Resistance index, ratio of LC50 for organophosphate-resistant clone of Schizaphis graminum OR2 adult or last-instar nymphs to LC50 for organophosphate-susceptible clone of Schizaphis graminum OSS adult or last-instar nymphs. Type of experiment: functional. On the set-up: reference not given here.
In experiment [6] the target is T1, Acetylcholinesterase (Schizaphis graminum, UniProt Q9BMJ1). Briefly: Inhibition of AChE in organophosphate-resistant clone of Schizaphis graminum OR1 adult or last-instar nymphs homogenates assessed as bimolecular rate constant pre-incubated with compound for 2 min at 25 degC before addition of ATC and DTNB solution. A digest of the protocol: (§1)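 Clones mass-reared on whole sorghum plants (hybrid NC+ 160) at 25 ± 2 °C with a 16:8 h L/D photoperiod. Greenbug AChE was preincubated with an organophosphate oxon inhibitor for 2 min at 25 °C. Residual AChE activity was then measured as a percentage of an inhibitor-free control.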
T1 sequence (Q9BMJ1 whole entry): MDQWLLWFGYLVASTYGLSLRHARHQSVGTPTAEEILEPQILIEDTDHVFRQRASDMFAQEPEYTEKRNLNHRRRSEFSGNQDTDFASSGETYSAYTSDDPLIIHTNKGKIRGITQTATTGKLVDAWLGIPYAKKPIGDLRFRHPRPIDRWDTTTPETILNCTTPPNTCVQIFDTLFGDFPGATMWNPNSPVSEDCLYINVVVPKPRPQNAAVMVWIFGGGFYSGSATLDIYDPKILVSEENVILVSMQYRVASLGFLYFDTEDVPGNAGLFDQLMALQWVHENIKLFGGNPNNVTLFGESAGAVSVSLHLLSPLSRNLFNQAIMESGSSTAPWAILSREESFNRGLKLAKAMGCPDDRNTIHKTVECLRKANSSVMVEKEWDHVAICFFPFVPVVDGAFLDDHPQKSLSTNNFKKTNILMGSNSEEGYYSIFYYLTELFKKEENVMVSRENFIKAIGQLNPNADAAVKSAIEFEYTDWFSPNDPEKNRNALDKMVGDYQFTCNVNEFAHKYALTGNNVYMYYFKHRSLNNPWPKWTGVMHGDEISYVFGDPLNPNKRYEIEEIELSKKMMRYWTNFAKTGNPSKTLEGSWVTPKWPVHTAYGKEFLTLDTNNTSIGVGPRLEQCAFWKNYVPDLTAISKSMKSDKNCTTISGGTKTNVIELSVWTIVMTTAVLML

In experiment [7] the target is Acetylcholinesterase (Schizaphis graminum) (UniProt Q9BMJ1). Briefly: Resistance index, ratio of bimolecular rate constant Ki for AChE in rganophosphate-resistant clone of Schizaphis graminum OR2 to bimolecular rate constant Ki for AChE in organophosphate-susceptible clone of Schizaphis graminum OSS.
Acetylcholinesterase (Schizaphis graminum), sequence (Q9BMJ1 as listed by the source): as the sequence (Q9BMJ1 whole entry) above
For experiment [8], the target named is T1, Acetylcholinesterase. Briefly: Inhibition of AChE in organophosphate-susceptible clone of Schizaphis graminum OSS adult or last-instar nymphs homogenates assessed as bimolecular rate constant pre-incubated with compound for 2 min at 25 degC before addition of ATC and DTNB solution. A digest of the protocol: as §1
Experiment [9] addresses T1, Acetylcholinesterase. Briefly: Inhibition of AChE in organophosphate-resistant clone of Schizaphis graminum OR2 adult or last-instar nymphs homogenates assessed as bimolecular rate constant pre-incubated with compound for 2 min at 25 degC before addition of ATC and DTNB solution. A digest of the protocol:
as §1

Experiment [10] concerns the target Acetylcholinesterase (Schizaphis graminum) (UniProt Q9BMJ1). Briefly: Resistance index, ratio of bimolecular rate constant Ki for AChE in rganophosphate-resistant clone of Schizaphis graminum OR1 to bimolecular rate constant Ki for AChE in organophosphate-susceptible clone of Schizaphis graminum OSS.

SMILES strings stand for the structures. Values after ≈ are worked out from the molar mass of the structure shown.

Take `CCOP(=S)(OCC)Oc1nc(Cl)c(Cl)cc1Cl` [CHLORPYRIFOS]: the results for the LC50 in experiment [1], in experiment [3] and in [4] were 0.036 µg/mL (≈ 0.103 µM), 0.39 µg/mL (≈ 1.11 µM) and 1.96 µg/mL (≈ 5.59 µM), respectively. For the same molecule, the RatioLC50 is given as 10.6 in [2] and 53.8 in experiment [5].
Turning to `COP(=O)(OC)Oc1ccc([N+](=O)[O-])cc1` [DIMETHYL 4-NITROPHENYL PHOSPHATE], the Ki in [6] worked out at 0.0225 M⁻¹ s⁻¹; in experiment [8], 0.0483 M⁻¹ s⁻¹; in experiment [9] it was 0.0217 M⁻¹ s⁻¹. Also, the Ratio came out at 2.2 in experiment [7] and 2.1 in [10].
On to `CCOP(=S)(OCC)SCCSCC` [DISULFOTON], for which the values for the LC50 in [1], in experiment [3] and in experiment [4] were 0.16 µg/mL (≈ 0.583 µM), 6.37 µg/mL (≈ 23.2 µM) and 15.1 µg/mL (≈ 55 µM), respectively. Further, the results for the RatioLC50 in experiment [2] and in experiment [5] were 39.6 and 93.7, respectively.
As to `COP(=S)(OC)Oc1ccc([N+](=O)[O-])cc1` [METHYL PARATHIONE], the LC50 (usually the concentration lethal to half of the exposed cells or organisms) in [1] was 0.031 µg/mL (≈ 0.118 µM); in experiment [3], 0.34 µg/mL (≈ 1.29 µM); in experiment [4] it was 1.27 µg/mL (≈ 4.83 µM). Also, the RatioLC50 worked out at 11.1 in experiment [2] and 41.3 in experiment [5].
As for `CNC(=O)CSP(=O)(OC)OC` [Omethoate], the values for the Ki in experiment [6], in [8] and in [9] were 0.0207 M⁻¹ s⁻¹, 0.077 M⁻¹ s⁻¹ and 0.0222 M⁻¹ s⁻¹, respectively. Also, the LC50 is 0.21 µg/mL (≈ 0.985 µM) in [1], 8.01 µg/mL (≈ 37.6 µM) in experiment [3] and 6.28 µg/mL (≈ 29.5 µM) in experiment [4]. Besides, the Ratio in experiment [7] came out at 3.5; in [10], 3.8. Further, the RatioLC50 in experiment [2] was 38.9; in experiment [5], 30.6.
On to `CCOP(=O)(OCC)Oc1ccc([N+](=O)[O-])cc1` [PARAOXON], for which the Ki in [6] is 0.0135 M⁻¹ s⁻¹; in experiment [8], 0.0237 M⁻¹ s⁻¹; in [9], 0.012 M⁻¹ s⁻¹. The Ratio worked out at 2 in experiment [7] and 1.8 in experiment [10].
As to `CCOP(=S)(OCC)Oc1ccc([N+](=O)[O-])cc1` [PARATHION], the 50% lethal concentration (LC50) in experiment [1] was determined as 0.2 µg/mL (≈ 0.687 µM); in experiment [3], 8.07 µg/mL (≈ 27.7 µM); in [4], 64.8 µg/mL (≈ 222 µM). For the same molecule, the RatioLC50 in [2] is recorded as 40.8; in experiment [5], 326.9.
Consider `CCOP(=O)(OCC)SCCSCC` [demeton S], for which the Ki was found to be 0.0437 M⁻¹ s⁻¹ in experiment [6], 0.0575 M⁻¹ s⁻¹ in [8] and 0.0447 M⁻¹ s⁻¹ in experiment [9]. For the same molecule, the Ratio in experiment [7] and in experiment [10] was 1.3 each time.
Regarding `CCSCCSP(=O)(OC)OC` [demeton-S-methyl], the values for the Ki in experiment [6], in [8] and in [9] were 0.0685 M⁻¹ s⁻¹, 0.101 M⁻¹ s⁻¹ and 0.0725 M⁻¹ s⁻¹, respectively.

The values above are taken from ChEMBL document CHEMBL3046733, “Comparative toxicity of selected organophosphate insecticides against resistant and susceptible clones of the greenbug, Schizaphis graminum (Homoptera: aphididae)” (J Agric Food Chem, 2000).
